Converted amounts (≈) assume the structure as drawn.
Test system: not listed separately
Assay: Partition coefficient (logD7.4)
Conditions: octanol/water, pH 7.4

| logD | SMILES |
| --- | --- |
| -1.03 | Fc1cccc(Br)c1N(CC1CC1)C1=NCCN1 |
| -0.05 | Brc1cccc(Br)c1N(Cc1ccccc1)C1=NCCN1 |
| -0.82 | CC(C)N(C1=NCCN1)c1c(Br)cccc1Br |
| -1.03 | Brc1cccc(Br)c1N(CC1CC1)C1=NCCCN1 |
| -1.12 | Brc1cccc(Br)c1N(CC1CC1)C1=NCCN1 |
| -0.41 | Brc1cccc(N(CC2CC2)C2=NCCN2)c1Br |
| -1.01 | CCN(C1=NCCN1)c1c(Br)cccc1Br |
| 0.27 | Brc1cccc(Br)c1N(CC1CCCCC1)C1=NCCN1 |
| -0.92 | Clc1cccc(Cl)c1N(CC1CC1)C1=NCCN1 |
| -0.55 | CCCN(C1=NCCN1)c1c(Br)cccc1Br |
| -1.3 | Brc1ccccc1N(CC1CC1)C1=NCCN1 |

| SMILES | logD |
| --- | --- |
| C=CCCN(C1=NCCN1)c1c(Br)cccc1Br | -0.63 |
| C=C(C)CCN(C1=NCCN1)c1c(Br)cccc1Br | 0.02 |
| C=CCN(C1=NCCN1)c1c(Br)cccc1Br | -0.75 |
| C=CCN(C1=NCCN1)c1c(Cl)cccc1Cl [ALINIDINE] | -1.66 |
| C=C(C)CN(C1=NCCN1)c1c(Br)cccc1Br | -0.66 |

Organism: Cavia porcellus
Assay: Evaluated for decrease in contractility in isolated guinea pig atria
Assay type: functional
Conditions: not given
Procedure, shortened: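 Electrically driven left guinea pig atria (300–500 g, either sex) in modified Tyrode's gassed 98% O2/2% CO2, 30 °C, 1 g resting tension. Stimulation 3 ms rectangular pulses at 1.5× threshold, 2.5 Hz, after 20 min equilibration. Isometric force in grams. Concentrations added cumulatively, doubled every 10 min, one atrium per experiment. EC30 (30% fall from predrug value) read from curves.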

| SMILES | EC30 [µg/mL] |
| --- | --- |
| C[N+](C)(C)CCOC(N)=O.[Cl-] [CARBACHOL] | 0.0065 |
| C=C[C@H]1CN2CC[C@H]1C[C@@H]2[C@@H](O)c1ccnc2ccc(OC)cc12 [QUINIDINE] | 62 (≈ 191 µM) |
| COc1ccc(CCN(C)CCCC(C#N)(c2ccc(OC)c(OC)c2)C(C)C)cc1OC (stereo unspecified) | 0.24 (≈ 0.528 µM) |
| Brc1cccc(Br)c1N(CC1CC1)C1=NCCN1 | 95 (≈ 255 µM) |

Organism: Cavia porcellus
Assay: Evaluated for decrease in maximal driving frequency in isolated guinea pig atria
Assay type: functional
Conditions: not given
Procedure, shortened: (§1)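 Guinea pig left atria in modified Tyrode's gassed 98% O2/2% CO2, 1 g resting tension, driven with 1 ms pulses at 3× threshold. Runs separated by 5 min at 0.5 Hz. Control is the mean of 3 predrug runs; the value is the mean of runs at 5 and 10 min after each cumulative addition, concentration doubled every 10 min. EC30 read from curves.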

| SMILES | EC30 [µg/mL] |
| --- | --- |
| C=C[C@H]1CN2CC[C@H]1C[C@@H]2[C@@H](O)c1ccnc2ccc(OC)cc12 [QUINIDINE] | 6.5 (≈ 20 µM) |
| COc1ccc(CCN(C)CCCC(C#N)(c2ccc(OC)c(OC)c2)C(C)C)cc1OC (stereo unspecified) | 6.5 (≈ 14.3 µM) |
| Brc1cccc(Br)c1N(CC1CC1)C1=NCCN1 | 12 (≈ 32.2 µM) |

Organism: Cavia porcellus
Assay: Evaluated for decrease in spontaneous frequency of atrial rate in isolated guinea pig atria
Assay type: functional
Conditions: Cardiac atrium
Procedure, shortened: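 Atria dissected from guinea pigs of various breeds (300–500 g, either sex) and suspended in modified Tyrode's solution gassed with 98% O2/2% CO2, resting tension 1 g. Spontaneously beating atria at 37 °C, equilibrated at least 30 min until rate stable within 5 beats/min. Drug added cumulatively, concentration doubled every 10 min. EC30 = concentration reducing predrug rate by 30%, read from curves.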

| SMILES | EC30 [µg/mL] |
| --- | --- |
| C[N+](C)(C)CCOC(N)=O.[Cl-] [CARBACHOL] | 0.029 |
| C=C[C@H]1CN2CC[C@H]1C[C@@H]2[C@@H](O)c1ccnc2ccc(OC)cc12 [QUINIDINE] | 7.2 (≈ 22.2 µM) |
| COc1ccc(CCN(C)CCCC(C#N)(c2ccc(OC)c(OC)c2)C(C)C)cc1OC (stereo unspecified) | 0.2 (≈ 0.44 µM) |
| Brc1cccc(Br)c1N(CC1CC1)C1=NCCN1 | 0.65 (≈ 1.74 µM) |

Organism: Cavia porcellus
Assay: Evaluated for increase in maximal driving frequency in isolated guinea pig atria
Assay type: functional
Conditions: not given
Procedure, shortened: as §1

| SMILES | EC30 [µg/mL] |
| --- | --- |
| C[N+](C)(C)CCOC(N)=O.[Cl-] [CARBACHOL] | 0.09 |

Test system: Rattus norvegicus
Assay: Dose required to decrease heart rate after iv injection to spinal rats
Assay type: functional
Conditions: not given
Procedure, shortened: (§2)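 Male Chbb:THOM rats, 200–250 g, under pentobarbital sodium 50 mg/kg ip, atropine sulfate 1 mg/kg sc, trachea cannulated. Medulla cut at C1, brain destroyed, artificially ventilated. Jugular iv injections given cumulatively, dose doubled every 2 min, 3 doses per animal, top cumulative dose 10 mg/kg. ECG-triggered tachograph heart rate. D150 (dose lowering rate 150 beats/min) read graphically from log dose–response curves; n = 6 rats.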

| SMILES | D150 |
| --- | --- |
| Fc1cccc(Br)c1N(CC1CC1)C1=NCCN1 | 1.5 mg/kg |
| Brc1cccc(Br)c1N(Cc1ccccc1)C1=NCCN1 | 2.5 mg/kg |
| Brc1ccc(N(CC2CC2)C2=NCCN2)cc1Br | >>10 mg kg-1 |
| CC(C)N(C1=NCCN1)c1c(Br)cccc1Br | 2.3 mg/kg |
| C=CCCN(C1=NCCN1)c1c(Br)cccc1Br | 1 mg/kg |
| C=C(C)CCN(C1=NCCN1)c1c(Br)cccc1Br | 1.03 mg/kg |
| Brc1cccc(Br)c1N(CC1CC1)C1=NCCCN1 | 1.1 mg/kg |
| C=CCN(C1=NCCN1)c1c(Br)cccc1Br | 1.5 mg/kg |
| Brc1cccc(Br)c1N(CC1CC1)C1=NCCN1 | 0.62 mg/kg |
| CN(C1=NCCN1)c1c(Br)cccc1Br | 1.4 mg/kg |
| Brc1cccc(N(CC2CC2)C2=NCCN2)c1Br | 7.5 mg/kg |
| CCN(C1=NCCN1)c1c(Br)cccc1Br | 0.75 mg/kg |
| Brc1cccc(Br)c1N(CC1CCCCC1)C1=NCCN1 | 6.5 mg/kg |
| Clc1cccc(Cl)c1N(CC1CC1)C1=NCCN1 | 0.65 mg/kg |
| CCCN(C1=NCCN1)c1c(Br)cccc1Br | 0.65 mg/kg |
| C=CCN(C1=NCCN1)c1c(Cl)cccc1Cl [ALINIDINE] | 2.5 mg/kg |
| Brc1ccccc1N(CC1CC1)C1=NCCN1 | 4.4 mg/kg |
| C=C(C)CN(C1=NCCN1)c1c(Br)cccc1Br | 2.1 mg/kg |

Organism: Rattus norvegicus
Assay: Evaluated for decreased heart rate in spinal rats, relative activity was determined
Assay type: functional
Conditions: not given
Procedure, shortened: as §2

| SMILES | Relative activity |
| --- | --- |
| Fc1cccc(Br)c1N(CC1CC1)C1=NCCN1 | 0.41 |
| Brc1cccc(Br)c1N(Cc1ccccc1)C1=NCCN1 | 0.25 |
| Brc1ccc(N(CC2CC2)C2=NCCN2)cc1Br | <<0.062 |
| CC(C)N(C1=NCCN1)c1c(Br)cccc1Br | 0.27 |
| C=CCCN(C1=NCCN1)c1c(Br)cccc1Br | 0.62 |
| C=C(C)CCN(C1=NCCN1)c1c(Br)cccc1Br | 0.6 |
| Brc1cccc(Br)c1N(CC1CC1)C1=NCCCN1 | 0.56 |
| C=CCN(C1=NCCN1)c1c(Br)cccc1Br | 0.41 |
| Brc1cccc(Br)c1N(CC1CC1)C1=NCCN1 | 1 |
| Brc1cccc(N(CC2CC2)C2=NCCN2)c1Br | 0.083 |
| CCN(C1=NCCN1)c1c(Br)cccc1Br | 0.83 |
| Brc1cccc(Br)c1N(CC1CCCCC1)C1=NCCN1 | 0.095 |
| Clc1cccc(Cl)c1N(CC1CC1)C1=NCCN1 | 0.95 |
| CCCN(C1=NCCN1)c1c(Br)cccc1Br | 0.95 |
| C=CCN(C1=NCCN1)c1c(Cl)cccc1Cl [ALINIDINE] | 0.25 |
| Brc1ccccc1N(CC1CC1)C1=NCCN1 | 0.14 |
| C=C(C)CN(C1=NCCN1)c1c(Br)cccc1Br | 0.3 |

Test system: not listed separately
Assay: EC30 ratio of contractility to atrial rate in isolated guinea pig atria
Assay type: functional, Cardiac atrium
Conditions: not given
Procedure, shortened: (§3)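 Ratios of EC30 values from isolated guinea pig atria. Atrial rate was measured in spontaneously beating atria at 37 °C after at least 30 min of equilibration, until rate varied by no more than 5 beats/min. Contractility was measured in left atria driven at 2.5 Hz, 30 °C. Maximal driving frequency was found by stepwise pacing. Compound was added cumulatively, concentration doubled every 10 min.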

| SMILES | Ratio |
| --- | --- |
| C=C[C@H]1CN2CC[C@H]1C[C@@H]2[C@@H](O)c1ccnc2ccc(OC)cc12 [QUINIDINE] | 8.6 |
| Brc1cccc(Br)c1N(CC1CC1)C1=NCCN1 | 146 |

Test system: not listed separately
Assay: EC30 ratio of maximal driving frequency to atrial rate in isolated guinea pig atria
Assay type: functional, Cardiac atrium
Conditions: not given
Procedure, shortened: as §3

| SMILES | Ratio |
| --- | --- |
| C=C[C@H]1CN2CC[C@H]1C[C@@H]2[C@@H](O)c1ccnc2ccc(OC)cc12 [QUINIDINE] | 0.9 |
| Brc1cccc(Br)c1N(CC1CC1)C1=NCCN1 | 18 |

Test system: not listed separately
Assay: Ratio of contractility to atrial rate in isolated guinea pig atria
Assay type: functional, Cardiac atrium
Conditions: not given
Procedure, shortened: as §3

| SMILES | Ratio |
| --- | --- |
| C[N+](C)(C)CCOC(N)=O.[Cl-] [CARBACHOL] | 0.22 |
| COc1ccc(CCN(C)CCCC(C#N)(c2ccc(OC)c(OC)c2)C(C)C)cc1OC (stereo unspecified) | 1.2 |

Test system: not listed separately
Assay: Dissociation constant (pKa)
Assay type: physicochemical
Conditions: not given

| pKa | SMILES |
| --- | --- |
| 10.7 | Fc1cccc(Br)c1N(CC1CC1)C1=NCCN1 |
| 10.4 | Brc1cccc(Br)c1N(Cc1ccccc1)C1=NCCN1 |
| 11.2 | CC(C)N(C1=NCCN1)c1c(Br)cccc1Br |
| 12.4 | Brc1cccc(Br)c1N(CC1CC1)C1=NCCCN1 |
| 10.9 | Brc1cccc(Br)c1N(CC1CC1)C1=NCCN1 |
| 11.1 | Brc1cccc(N(CC2CC2)C2=NCCN2)c1Br |
| 11.1 | CCN(C1=NCCN1)c1c(Br)cccc1Br |
| 11.2 | Brc1cccc(Br)c1N(CC1CCCCC1)C1=NCCN1 |
| 10.9 | Clc1cccc(Cl)c1N(CC1CC1)C1=NCCN1 |
| 11 | CCCN(C1=NCCN1)c1c(Br)cccc1Br |
| 11.2 | Brc1ccccc1N(CC1CC1)C1=NCCN1 |

| SMILES | pKa |
| --- | --- |
| C=CCCN(C1=NCCN1)c1c(Br)cccc1Br | 11.2 |
| C=C(C)CCN(C1=NCCN1)c1c(Br)cccc1Br | 10.9 |
| C=CCN(C1=NCCN1)c1c(Br)cccc1Br | 10.7 |
| CN(C1=NCCN1)c1c(Br)cccc1Br | 10.7 |
| C=CCN(C1=NCCN1)c1c(Cl)cccc1Cl [ALINIDINE] | 10.4 |
| C=C(C)CN(C1=NCCN1)c1c(Br)cccc1Br | 10.7 |
